Results pooled from the literature.
Each line is one published result; the experiments were not run side by side.
Matrix: plasma

| Compound | host | route | dose | notes | AUC(0-t) |
| --- | --- | --- | --- | --- | --- |
| CCNCCCNC/C=C\CNCCCNCC | human | intravenous | 50 mg | patients, infusion | 79.8 ng·h/mL |
| NS(=O)(=O)c1ccc(NC(=O)Nc2ccc(F)cc2)cc1 | human | oral | 2000 mg | multiple doses, once daily | 180000 ng·h/mL |
| COC(=O)N[C@@H](C)CNc1nccc(-c2cn(C(C)C)nc2-c2cc(Cl)cc(NS(C)(=O)=O)c2F)n1 | human | oral | 50 mg | single dose | 1900 ng·h/mL |
| C#Cc1cccc(Nc2ncnc3cc(OCCOC)c(OCCOC)cc23)c1 | human | oral | 50 mg | multiple doses, once daily, patients | 24.9 µM·h |
| C[C@@H](Nc1cc(F)cc(F)c1)c1cc(C(=O)N(C)C)cc2c(=O)cc(N3CCOCC3)oc12 | human | oral | 30 mg | single dose, patients | 599 ng·h/mL |
| CC(C)(O)c1ccccc1-c1ccc2[nH]c(/C=C/c3ccc(C(F)(F)F)cc3)nc2c1 | male human | oral | 120 mg | single dose, fasted | 2820 ng·h/mL |
| COCCOc1cnc2ccn([C@H](C)c3nnc4c(F)cc(-c5cnn(C)c5)cn34)c(=O)c2c1 | human | oral | 300 mg | multiple doses, once daily, patients | 55900 ng·h/mL |
| FC(F)(F)c1ccc(CNc2ccc(Cc3c[nH]c4ncc(Cl)cc34)cn2)cn1 | human | oral | 1000 mg | multiple doses, patients | 14000 ng·h/mL |
| CO[C@H]1CC[C@H](N2C(=O)CNc3ncc(-c4ccc(C(C)(C)O)nc4)nc32)CC1 | human | oral | 30 mg | multiple doses, patients | 1440 ng·h/mL |
| Cc1nc(NC(=O)N2CCC[C@H]2C(N)=O)sc1-c1ccnc(C(C)(C)C(F)(F)F)c1 | human | oral | 350 mg | patients | 27600 ng·h/mL |
| COc1ccc(-n2nc(C(N)=O)c3c2C(=O)N(c2ccc(N4CCCCC4=O)cc2)CC3)cc1 | human | oral | 10 mg | single dose, healthy volunteers | 2480 ng·h/mL |
| Oc1cc(O)c2c(c1)O[C@@H](c1ccc(O)c(O)c1)[C@@H](O)C2 | human | oral | 10 mg | single dose | 4.6 ng·h/mL |
| CC(C)n1cc(C#N)c2cc(-n3cc(C(=O)O)cn3)ccc21 | human | oral | 50 mg | single dose, fasted, healthy volunteers | 6980 ng·h/mL |
| CO[C@@H]1[C@H](OC(=O)N2CC(CCN3CCOCC3)C2)CC[C@]2(CO2)[C@H]1[C@@]1(C)O[C@@H]1CC=C(C)C | human | subcutaneous | 3.6 mg | single dose, healthy volunteers | 10.4 ng·h/mL |
| OC[C@H]1O[C@@H](c2ccc(Cl)c(Cc3ccc(O[C@H]4CCOC4)cc3)c2)[C@H](O)[C@@H](O)[C@@H]1O | human | oral | 2.5 mg | single dose | 0.402 µM·h |
| CCOc1cc2ncc(C#N)c(Nc3ccc(OCc4ccccn4)c(Cl)c3)c2cc1NC(=O)/C=C/[C@H]1CCCN1C | human | oral | 80 mg | single dose | 357 ng·h/mL |
| O=C(O)C[C@H](O)C[C@H](O)/C=C/c1c(C2CC2)nc2ccccc2c1-c1ccc(F)cc1 | human | oral | 2 mg | single dose, fed, healthy volunteers, tablet | 292 ng·h/mL |
| COc1ccc([C@@H]2CN(C(=O)[C@@H](O)CO)C[C@@]2(C)[C@@H](C)O)cc1OC1CN(c2ccc(C)cn2)C1 | human | oral | 5 mg | single dose, healthy volunteers | 1590 ng·h/mL |
| Nc1cc(C(F)(F)F)c(-c2cc(N3CCOCC3)nc(N3CCOCC3)n2)cn1 | human | oral | 50 mg/day | patients | 3830 ng·h/mL |
